Several values for one entry are separate records, joined by “and”; a condition that tells them apart may be missing. Equal values may be shown once. Read-outs that look alike come from different tables or passages of the source. Marks after values point to notes of the source that are not given here. Values belong to the molecule of their own block, whether it stands above or below them.
Tests used:
[1] = type: in vivo, human; settings: for RLIN, linearity factor (ratio of multiple-dose AUC0–12 to single-dose AUC): 600 mg BID with food; for RAAUC, accumulation ratio based on AUC0–12 / RACmax, accumulation ratio based on Cmax: multiple (day 7) vs single (day 1) dosing, 600 mg BID; for trough concentrations reached steady-state levels after: BID treatment 600 mg
Procedure, shortened: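 Fifteen healthy men took 600 mg (two 300 mg tablets) 30 min after starting a standardized meal on day 1, then twice daily on days 4–7. Plasma was sampled to 72 h after the single dose, at trough on days 4–6, and to 12 h on day 7. Samples underwent solid-phase extraction and LC-MS/MS. Accumulation ratios compared multiple- with single-dose AUC0–12 and Cmax. RLIN was multiple-dose AUC0–12 over single-dose AUC0–inf.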

[2] = ARIADME phase I pharmacokinetics/bioavailability study; type: in vivo, human; settings: for Cmax: healthy male subjects; for CL renal: plasma and urine, CLR; for half-life: t½; for AUC(0-inf): AUC0–inf; for AUC(0-t): AUC0–tlast; for tmax: median (range)
Procedure, shortened: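 Six healthy fasted men took one oral 300 mg tablet, then a 100 µg IV 14C-microtracer as a 15-min infusion ending 3 h post-dose. Six others took an oral 14C-dose of 300 mg in aqueous propylene glycol solution (≤ 6.3 MBq). Oral plasma levels were measured by validated HPLC-MS, and IV levels by LC fractionation with accelerator MS. Values are geometric mean (CV%).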

[3] = nonmetastatic CRPC, cited from earlier work
[4] = cited from earlier work
[5] = type: in vivo, human; settings: for Cmax increase vs healthy subjects / exposure (AUC0–48) increase vs healthy subjects: single 600 mg with food
Procedure, shortened: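 Open-label, parallel-group, multicenter trial in men aged 45–79. Groups were Child–Pugh B cirrhosis, severe renal impairment (eGFR 15–29 mL/min/1.73 m2, MDRD equation), and age- and weight-matched healthy controls. Each took two 300 mg tablets 30 min after starting a standardized breakfast. Plasma was sampled pre-dose to 48 h and assayed by validated LC-MS/MS. Parameters used total and unbound concentrations.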

[6] = tested on: patients with nonmetastatic castration-resistant prostate cancer (CRPC); settings: 600 mg BID, cited from earlier work
[7] = Solubility in fed vs fasted state simulated intestinal fluid; type: physicochemical; settings: in vitro data (data on file)
[8] = tested on: plasma proteins; experiment: In vitro plasma protein binding; type: in vitro ADME; settings: human plasma (data on file)
[9] = tested on: plasma proteins; type: in vitro ADME, human; settings: ex vivo samples after single oral administration of darolutamide 600 mg
Procedure, shortened: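 Unbound fractions of the parent, both diastereomers and keto metabolite were measured by equilibrium dialysis. Plasma came from healthy male subjects and from non-cancer patients with moderate hepatic or severe renal impairment, after a single oral 600 mg dose taken with food.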

[10] = Day 1 (single dose) 600 mg oral with food, median (range)
[11] = Day 7 (multiple doses) 600 mg BID oral with food, median (range)
[12] = 100 µg IV 14C-microtracer, 15-min infusion, geometric mean (CV%)
[13] = male, human, plasma, iv, 100 µg
[14] = male, human, plasma, po, 300 mg, single 300 mg oral 14C-solution, fasted, geometric mean (CV%)
[15] = male, human, plasma, po, 300 mg, single 300 mg oral tablet, fasted, geometric mean (CV%)
[16] = male, human, plasma, po, 600 mg
[17] = moderate hepatic impairment (Child–Pugh class B)

RLIN, linearity factor (ratio of multiple-dose AUC0–12 to single-dose AUC) [1]: 1.1
tmax [1, 10]: 5.98 (2.50–8.00) h
tmax [1, 11]: 3.98 (0.00–6.02) h
RAAUC, accumulation ratio based on AUC0–12 [1]: 2.3
RACmax, accumulation ratio based on Cmax [1]: 2.0
SMILES: C[C@H](O)c1cc(C(=O)N[C@@H](C)Cn2ccc(-c3ccc(C#N)c(Cl)c3)n2)n[nH]1 [(S,S)-darolutamide]

clearance, (S,R)-darolutamide higher vs (S,S)-darolutamide ([2]; after the IV dose): 2.9 fold
RLIN, linearity factor (ratio of multiple-dose AUC0–12 to single-dose AUC) [1]: 0.9
Terminal t½ ([1]; Day 1 (single dose) 600 mg oral with food, geometric mean/geometric CV% (range)): 14.5 h
tmax [1, 10]: 3.97 (1.02–6.02) h
tmax [1, 11]: 3.00 (0.967–4.00) h
RAAUC, accumulation ratio based on AUC0–12 [1]: 1.2
RACmax, accumulation ratio based on Cmax [1]: 1.2
SMILES: C[C@@H](Cn1ccc(-c2ccc(C#N)c(Cl)c2)n1)NC(=O)c1cc([C@@H](C)O)[nH]n1 [(S,R)-darolutamide]

SMILES: CC(O)c1cc(C(=O)N[C@@H](C)Cn2ccc(-c3ccc(C#N)c(Cl)c3)n2)[nH]n1 (stereo partly shown) [Darolutamide]
exposure vs patients with normal organ function ([3]; patients with mild hepatic impairment): not higher
exposure vs patients with normal organ function ([3]; patients with mild or moderate renal impairment): at most only slightly higher
AUC0–inf [2, 12]: 13,645 (39.5)^a h⋅pg eq/mL
fraction absorbed based on amount of total 14C-radioactivity excreted in urine ([2]; 300 mg oral solution): 127%
fraction absorbed based on plasma AUC of total 14C-radioactivity ([2]; 300 mg oral solution): 109%
Cmax [2, 12]: 4127 (27.4)^a pg eq/mL
CL renal ([2]; male, human, po, 300 mg, single 300 mg oral 14C-solution, fasted, geometric mean (CV%)): 7.73 mL/min
CL renal ([2]; male, human, po, 300 mg, single 300 mg oral tablet, fasted, geometric mean (CV%)): 6.52 mL/min
Vd [2, 13]: 119 L
clearance [2, 13]: 116 mL/min
half-life ([2]; male, human, plasma, iv, 100 µg, 100 µg IV 14C-microtracer, 15-min infusion, geometric mean (CV%)): 11.8 h
AUC(0-inf) [2, 14]: 45600 ng·h/mL
AUC(0-inf) [2, 15]: 12900 ng·h/mL
AUC(0-t) [2, 14]: 45300 ng·h/mL
AUC(0-t) [2, 15]: 12400 ng·h/mL
Cmax ([2]; male, human, plasma, po, 300 mg, Cmax, single 300 mg oral 14C-solution, fasted, geometric mean (CV%)): 3820 ng/mL
Cmax ([2]; male, human, plasma, po, 300 mg, Cmax, single 300 mg oral tablet, fasted, geometric mean (CV%)): 800 ng/mL
bioavailability ([2]; male, human, plasma, po, 300 mg, F (absolute oral bioavailability), single 300 mg oral 14C-solution, fasted, geometric mean (CV%)): 98.9%
bioavailability ([2]; male, human, plasma, po, 300 mg, F (absolute oral bioavailability), single 300 mg oral tablet, fasted, geometric mean (CV%)): 29.9%
Vd/F [2, 14]: 101 L
Vd/F [2, 15]: 514 L
bioavailability ([2]; male, human, plasma, po, 300 mg, absolute bioavailability, single 300 mg oral solution, fasted): 98.9%
tmax ([2]; male, human, plasma, po, 300 mg, single 300 mg oral 14C-solution, fasted): 1.58 h
tmax ([2]; male, human, plasma, po, 300 mg, single 300 mg oral tablet, fasted): 3.5 h
half-life [2, 14]: 10.6 h
half-life [2, 15]: 15.3 h
CL/F ([2]; single 300 mg oral 14C-solution, fasted, geometric mean (CV%)): 110 (21.3) mL/min
absolute bioavailability ([2]; single 300 mg oral solution, fasted): ~ 100%
CL/F ([2]; single 300 mg oral tablet, fasted, geometric mean (CV%)): 388 (36.2) mL/min
mean AUC0–inf, oral solution higher than tablet formulation ([2]; single 300 mg, fasted): 3.5 fold
mean Cmax, oral solution higher than tablet formulation ([2]; single 300 mg, fasted): 4.8 fold
absolute bioavailability based on AUC0–inf ([2]; single 300-mg oral tablet, fasted state, IV microtracer as reference): ~ 30%
mean whole blood:plasma ratio of total 14C-radioactivity ([2]; single oral solution dose): 0.7
absolute bioavailability of tablet given with food [4]: 60–75%
tmax ([5]; Moderate hepatic impairment, single oral 600 mg with food, median (range)): 4.00 (4.00–8.00) h
tmax ([5]; Severe renal impairment, single oral 600 mg with food, median (range)): 4.00 (3.00–12.0) h
tmax [5, 16]: 4 h
terminal t½ compared with healthy subjects ([5]; moderate hepatic impairment): did not change
Cmax increase vs healthy subjects [5, 17]: 1.5 fold
exposure (AUC0–48) increase vs healthy subjects [5, 17]: 1.9 fold
terminal t½ vs healthy subjects ([5]; severe renal impairment): prolonged
Cmax increase vs healthy subjects ([5]; severe renal impairment): 1.6 fold
exposure (AUC0–48) increase vs healthy subjects ([5]; severe renal impairment): 2.5 fold
overall survival hazard ratio vs placebo ([6]; 95% confidence interval 0.53–0.88, p = 0.003): 0.69
metastasis-free survival ([6]; p < 0.001 vs placebo): 40.4 months
solubility in fed vs fasted state simulated intestinal fluid [7]: improved solubility
mean free (unbound) fraction [8]: ~ 8% and 8%
mean free (unbound) fraction in plasma [9]: 7.8%
RLIN, linearity factor (ratio of multiple-dose AUC0–12 to single-dose AUC) [1]: 1.1
trough concentrations reached steady-state levels after [1]: 1 days
tmax [1, 10]: 5.97 (2.50–7.95) h
tmax [1, 11]: 3.98 (2.00–5.98) h
half-life ([1]; male, human, plasma, oral, 600 mg): 13 h
AUC(0-inf) [1, 16]: 26200 ng·h/mL
half-life [1, 16]: 11.6 h
tmax ([1]; male, human, plasma, po, 600 mg, median time to peak concentration, oral tablet, single dosing of 600 mg): 4 to 6 h
RAAUC, accumulation ratio based on AUC0–12 [1]: 2.1
RACmax, accumulation ratio based on Cmax [1]: 1.9
mean peak plasma concentration ([1]; single oral dose 600 mg with food, healthy male subjects): 1.77 µg/mL
time to steady state ([1]; twice-daily dosing): approximately 2 days

metabolite:parent total concentration ratio based on AUC0–inf ([2]; IV microtracer dose): 1.50
metabolite:parent total concentration ratio based on AUC0–inf ([2]; oral solution dose): 2.06
metabolite:parent total concentration ratio based on AUC0–inf ([2]; oral tablet dose): 1.67 and 1.7
plasma exposure (AUC0–48) vs healthy subjects ([5]; patients with renal or hepatic impairment, increase less pronounced than for darolutamide): increased
mean free (unbound) fraction [8]: 0.2% and < 1%
mean free (unbound) fraction in plasma [9]: 0.12%
RLIN, linearity factor (ratio of multiple-dose AUC0–12 to single-dose AUC) [1]: 1.2
trough concentrations reached steady-state levels after [1]: 1 days
tmax [1, 10]: 4.00 (2.50–6.02) h
tmax [1, 11]: 3.00 (1.48–5.97) h
plasma exposure of keto-darolutamide vs darolutamide ([1]; after single and multiple dosing of darolutamide): approximately twofold higher
RAAUC, accumulation ratio based on AUC0–12 [1]: 2.2
RACmax, accumulation ratio based on Cmax [1]: 2.0
SMILES: CC(=O)c1cc(C(=O)N[C@@H](C)Cn2ccc(-c3ccc(C#N)c(Cl)c3)n2)[nH]n1 [Keto-darolutamide, keto-darolutamide]

— PMC8975796 (Clinical Pharmacokinetics, 2021)
